These results are taken from publication PMC9942872 (Proceedings of the National Academy of Sciences of the …, 2023).

This test has as its target T1, NaLdpA (Novosphingobium aromaticivorans, UniProt Q2G4I2).
T1 sequence (Q2G4I2 1-243): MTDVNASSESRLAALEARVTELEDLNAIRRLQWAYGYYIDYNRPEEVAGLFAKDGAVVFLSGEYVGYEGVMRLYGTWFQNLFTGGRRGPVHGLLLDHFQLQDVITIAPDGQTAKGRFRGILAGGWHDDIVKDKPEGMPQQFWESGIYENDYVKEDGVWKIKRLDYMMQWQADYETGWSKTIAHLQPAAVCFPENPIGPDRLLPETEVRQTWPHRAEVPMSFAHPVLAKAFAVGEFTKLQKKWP
The test is described as follows: spectrophotometric lignostilbene production, product inhibition. In kind it is biochemical. In a few lines: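 Recombinant polyHis-tagged enzyme expressed in E. coli, purified by chromatography and stored at −80 °C. Reactions were run in air-saturated MOPS (I = 0.1 M), pH 7.0, at 25 °C. Erythro-DGPD substrate concentration was varied, with lignostilbene added at 0, 1, 2, 4 or 10 μM.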

As a reminder, the Ki is the equilibrium dissociation constant of an inhibitor or competing ligand from its target. High values mean weaker binding, low ones tighter binding. With `COc1cc(/C=C/c2ccc(O)c(OC)c2)ccc1O` [lignostilbene], the Ki came out at 330 ± 30 nM.
